Test results reported in ChEMBL document CHEMBL4689842, “EUbOPEN Chemogenomics Library wave 1” (2021).

Test system: U2OS
Assay: Multiplex assay against U2OS
Format: toxicity, cell-based
Conditions: human
Summary of the method: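 With compound added, live cells were imaged on a CQ1 microscope at 37°C and 5% CO2; staining with Hoechst33342, BioTracker Green Microtubule Cytoskeleton Dye, MitoTracker Red and Annexin V Alexa Fluor 680 had been done at seeding. The CellPathfinder machine-learning gating scheme split cells into Hoechst high-intensity objects or normal cells, normal cells into healthy, pyknosed or fragmented nuclei, and pyknosed cells into mitotic or apoptotic. The tubulin, mitochondrial-mass and membrane-permeability phenotypes are per cents of healthy-nucleus cells.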

[1] = 12 h, 1 µM, compound concentration 1 uM, replicate 1
[2] = 12 h, 1 µM, compound concentration 1 uM, replicate 2
[3] = 12 h, 10 µM, compound concentration 10 uM, replicate 1
[4] = 12 h, 10 µM, compound concentration 10 uM, replicate 2
[5] = 24 h, 1 µM, compound concentration 1 uM, replicate 1
[6] = 24 h, 1 µM, compound concentration 1 uM, replicate 2
[7] = 24 h, 10 µM, compound concentration 10 uM, replicate 1
[8] = 24 h, 10 µM, compound concentration 10 uM, replicate 2
[9] = 48 h, 1 µM, compound concentration 1 uM, replicate 1
[10] = 48 h, 1 µM, compound concentration 1 uM, replicate 2
[11] = 48 h, 10 µM, compound concentration 10 uM, replicate 1
[12] = 48 h, 10 µM, compound concentration 10 uM, replicate 2

For `CN1CCCC(n2nc(Cc3ccc(Cl)cc3)c3ccccc3c2=O)CC1.Cl` (stereo not given) [AZELASTINE HYDROCHLORIDE], the “Population Apoptotic (%)” value [1] was 42%, the “Population Fragmented Nuclei (%)” value [1] was 12% and the “Population Healthy Nuclei (%)” value [1] was 71%. For the same molecule, the “Population Hoechst High Intensity Objects (%)” value [1] was 8%, the “Population Membrane Permeable-Phenotype (%)” value [1] was 11% and the “Population Mitochondria Different-Phenotype (%)” value [1] was 64%. For the same molecule, the “Population Mitotic Cells (%)” value [1] was 57%, the “Population Normal (%)” value [1] was 91% and the “Population Pyknosed Nuclei (%)” value [1] was 16%. The “Population Tubulin-Different-Phenotype (%)” value [1] was 70%, the “Total Cell Count” value [1] was 95 and the “Population Apoptotic (%)” value [2] was 25%. The “Population Fragmented Nuclei (%)” value [2] was 6%, the “Population Healthy Nuclei (%)” value [2] was 84% and the “Population Hoechst High Intensity Objects (%)” value [2] was 11%. The “Population Membrane Permeable-Phenotype (%)” value [2] was 7%, the “Population Mitochondria Different-Phenotype (%)” value [2] was 57% and the “Population Mitotic Cells (%)” value [2] was 75%. For the same molecule, the “Population Normal (%)” value [2] was 88%, the “Population Pyknosed Nuclei (%)” value [2] was 8% and the “Population Tubulin-Different-Phenotype (%)” value [2] was 68%. For the same molecule, the “Total Cell Count” value [2] was 51, the “Population Apoptotic (%)” value [3] was 63% and the “Population Fragmented Nuclei (%)” value [3] was 18%. For the same molecule, the “Population Healthy Nuclei (%)” value [3] was 52%, the “Population Hoechst High Intensity Objects (%)” value [3] was 12% and the “Population Membrane Permeable-Phenotype (%)” value [3] was 77%. The “Population Mitochondria Different-Phenotype (%)” value [3] was 97%, the “Population Mitotic Cells (%)” value [3] was 36% and the “Population Normal (%)” value [3] was 87%. The “Population Pyknosed Nuclei (%)” value [3] was 28%, the “Population Tubulin-Different-Phenotype (%)” value [3] was 97% and the “Total Cell Count” value [3] was 87. The “Population Apoptotic (%)” value [4] was 57%, the “Population Fragmented Nuclei (%)” value [4] was 14% and the “Population Healthy Nuclei (%)” value [4] was 70%. For the same molecule, the “Population Hoechst High Intensity Objects (%)” value [4] was 4%, the “Population Membrane Permeable-Phenotype (%)” value [4] was 84% and the “Population Mitochondria Different-Phenotype (%)” value [4] was 98%. For the same molecule, the “Population Mitotic Cells (%)” value [4] was 42%, the “Population Normal (%)” value [4] was 95% and the “Population Pyknosed Nuclei (%)” value [4] was 15%. For the same molecule, the “Population Tubulin-Different-Phenotype (%)” value [4] was 100%, the “Total Cell Count” value [4] was 96 and the “Population Apoptotic (%)” value [5] was 33%. The “Population Fragmented Nuclei (%)” value [5] was 16%, the “Population Healthy Nuclei (%)” value [5] was 65% and the “Population Hoechst High Intensity Objects (%)” value [5] was 5%. For the same molecule, the “Population Membrane Permeable-Phenotype (%)” value [5] was 5%, the “Population Mitochondria Different-Phenotype (%)” value [5] was 70% and the “Population Mitotic Cells (%)” value [5] was 66%. For the same molecule, the “Population Normal (%)” value [5] was 94%, the “Population Pyknosed Nuclei (%)” value [5] was 17% and the “Population Tubulin-Different-Phenotype (%)” value [5] was 68%. For the same molecule, the “Total Cell Count” value [5] was 108, the “Population Apoptotic (%)” value [6] was 50% and the “Population Fragmented Nuclei (%)” value [6] was 7%. For the same molecule, the “Population Healthy Nuclei (%)” value [6] was 76%, the “Population Hoechst High Intensity Objects (%)” value [6] was 8% and the “Population Membrane Permeable-Phenotype (%)” value [6] was 10%. For the same molecule, the “Population Mitochondria Different-Phenotype (%)” value [6] was 57%, the “Population Mitotic Cells (%)” value [6] was 50% and the “Population Normal (%)” value [6] was 91%. The “Population Pyknosed Nuclei (%)” value [6] was 15%, the “Population Tubulin-Different-Phenotype (%)” value [6] was 50% and the “Total Cell Count” value [6] was 57. For the same molecule, the “Population Apoptotic (%)” value [7] was 90%, the “Population Fragmented Nuclei (%)” value [7] was 29% and the “Population Healthy Nuclei (%)” value [7] was 46%. For the same molecule, the “Population Hoechst High Intensity Objects (%)” value [7] was 10%, the “Population Membrane Permeable-Phenotype (%)” value [7] was 95% and the “Population Mitochondria Different-Phenotype (%)” value [7] was 97%. For the same molecule, the “Population Mitotic Cells (%)” value [7] was 9%, the “Population Normal (%)” value [7] was 89% and the “Population Pyknosed Nuclei (%)” value [7] was 24%. The “Population Tubulin-Different-Phenotype (%)” value [7] was 100%, the “Total Cell Count” value [7] was 99 and the “Population Apoptotic (%)” value [8] was 95%. For the same molecule, the “Population Fragmented Nuclei (%)” value [8] was 16%, the “Population Healthy Nuclei (%)” value [8] was 58% and the “Population Hoechst High Intensity Objects (%)” value [8] was 4%. The “Population Membrane Permeable-Phenotype (%)” value [8] was 98%, the “Population Mitochondria Different-Phenotype (%)” value [8] was 100% and the “Population Mitotic Cells (%)” value [8] was 4%. For the same molecule, the “Population Normal (%)” value [8] was 95%, the “Population Pyknosed Nuclei (%)” value [8] was 25% and the “Total Cell Count” value [8] was 96. For the same molecule, the “Population Apoptotic (%)” value [9] was 54%, the “Population Fragmented Nuclei (%)” value [9] was 15% and the “Population Healthy Nuclei (%)” value [9] was 67%. The “Population Hoechst High Intensity Objects (%)” value [9] was 6%, the “Population Membrane Permeable-Phenotype (%)” value [9] was 5% and the “Population Mitochondria Different-Phenotype (%)” value [9] was 37%. The “Population Mitotic Cells (%)” value [9] was 45%, the “Population Normal (%)” value [9] was 93% and the “Population Pyknosed Nuclei (%)” value [9] was 16%. For the same molecule, the “Population Tubulin-Different-Phenotype (%)” value [9] was 53%, the “Total Cell Count” value [9] was 143 and the “Population Apoptotic (%)” value [10] was 50%. For the same molecule, the “Population Fragmented Nuclei (%)” value [10] was 11%, the “Population Healthy Nuclei (%)” value [10] was 74% and the “Population Hoechst High Intensity Objects (%)” value [10] was 7%. The “Population Membrane Permeable-Phenotype (%)” value [10] was 16%, the “Population Mitochondria Different-Phenotype (%)” value [10] was 41% and the “Population Mitotic Cells (%)” value [10] was 50%. The “Population Normal (%)” value [10] was 92%, the “Population Pyknosed Nuclei (%)” value [10] was 14% and the “Population Tubulin-Different-Phenotype (%)” value [10] was 47%. The “Total Cell Count” value [10] was 77, the “Population Apoptotic (%)” value [11] was 87% and the “Population Fragmented Nuclei (%)” value [11] was 23%. The “Population Healthy Nuclei (%)” value [11] was 39%, the “Population Hoechst High Intensity Objects (%)” value [11] was 11% and the “Population Membrane Permeable-Phenotype (%)” value [11] was 93%. For the same molecule, the “Population Mitochondria Different-Phenotype (%)” value [11] was 100%, the “Population Mitotic Cells (%)” value [11] was 12% and the “Population Normal (%)” value [11] was 88%. The “Population Pyknosed Nuclei (%)” value [11] was 36%, the “Total Cell Count” value [11] was 95 and the “Population Apoptotic (%)” value [12] was 93%. The “Population Fragmented Nuclei (%)” value [12] was 22%, the “Population Healthy Nuclei (%)” value [12] was 48% and the “Population Hoechst High Intensity Objects (%)” value [12] was 5%. The “Population Membrane Permeable-Phenotype (%)” value [12] was 98%, the “Population Mitochondria Different-Phenotype (%)” value [12] was 98% and the “Population Mitotic Cells (%)” value [12] was 6%. For the same molecule, the “Population Normal (%)” value [12] was 94%, the “Population Pyknosed Nuclei (%)” value [12] was 29% and the “Population Tubulin-Different-Phenotype (%)” value [12] was 100%. For the same molecule, the “Total Cell Count” value [12] was 119.
